Laboratory results published in ChEMBL document CHEMBL1212928, “Synthesis and resolution of cis-(+/-)-methyl (1R,2S/1S,2R)-2-[(4-hydroxy-4-phenylpiperidin-1-yl)methyl]-1-(4-methylphenyl)cyclopropanecarboxylate [(+/-)-PPCC)]: new sigma receptor ligands with neuroprotective effect” (J Med Chem, 2010).
Activity calls are given as the source filed them. The calls are words filed in the database; no cut-off is given here.

How the values were obtained:
Astrocyte [1] = test: Neuroprotective activity against glutamate-induced GSH depletion in rat astrocytes assessed as GSH level at 25 uM measured per gram of protein by spectrofluorimetry (RVb = 9.08 +/- 0.9 […]); format: functional
Astrocyte [2] = test: Neuroprotective activity against glutamate-induced ROS production in albino rat astrocytes assessed as dichlorofluresceine produced per gram of protein per 30 mins at 25 uM by spectrofluorimetry (RVb = 4.45 +/- 0.51 nmol); format: functional
[3] = molecular target: Sigma non-opioid intracellular receptor 1 (Cavia porcellus, UniProt Q60492); test: Displacement of [3H](+)-pentazocine from guinea pig sigma1 opioid receptor by liquid scintillation counting
Chain of Sigma non-opioid intracellular receptor 1 (Q60492 whole entry): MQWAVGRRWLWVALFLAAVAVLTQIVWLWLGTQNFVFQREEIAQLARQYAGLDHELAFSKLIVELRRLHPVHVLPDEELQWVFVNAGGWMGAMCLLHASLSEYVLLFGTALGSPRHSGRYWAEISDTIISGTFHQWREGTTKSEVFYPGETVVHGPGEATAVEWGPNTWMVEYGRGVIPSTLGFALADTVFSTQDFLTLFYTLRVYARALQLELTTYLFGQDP

[4] = (§1) Displacement of [3H]-DTG from sigma2 opioid receptor by liquid scintillation counting; parameters: species or system Cavia porcellus
[5] = Neuroprotective activity against glutamate-induced transglutaminase-2 expression albino rat astrocytes assessed as reduction in transglutaminase level at 25 uM by immunoblotting; format: functional, cell-based; settings: Astrocyte
In short: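 Primary rat neocortical astroglial cultures at 14 DIV, about 90-95% GFAP-positive. Exposed for 24 h to ligand at 25 μM, with or without glutamate at 500 μM. TG2 expression was measured by immunoblot with densitometry and compared against control and glutamate-alone cultures.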

Cavia porcellus = organism: Cavia porcellus; test: as §1
Rattus norvegicus = test: Analgesic activity in Sprague-Dawley rat assessed as reduction in (-)-U50,488H-induced tail flick latency at 1 mg/kg, sc pretreated 30 mins prior to (-)-U50,488H challenge; format: functional, organism-based; parameters: dose 1 mg/kg
In short: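 Rat tail-flick test. Ligand given systemically at 1 mg/kg sc as a pretreatment before a KOP agonist. Tail-flick latency was followed over the observation period, with basal latency also recorded.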

SMILES: COC(=O)[C@]1(c2ccc(C)cc2)C[C@@H]1CN1CCC(O)(c2ccccc2)CC1
- Activity (Astrocyte [1]): 13.44 nmol
- Activity (Astrocyte [2]): 3.05 nmol
- Ki [3]: 1.9 nM
- Ki [4]: 50.2 nM
- Activity [5]: Active

SMILES: COC(=O)[C@@]1(c2ccc(C)cc2)C[C@H]1CN1CCC(O)(c2ccccc2)CC1
- Activity (Astrocyte [1]): 14.87 nmol
- Activity (Astrocyte [2]): 3.67 nmol
- Ki [3]: 13 nM
- Activity (Cavia porcellus): 103 nM
- Activity (Rattus norvegicus): Active
- Activity [5]: inactive

SMILES: COC(=O)C1(c2ccc(C)cc2)CC1CN1CCC(O)(c2ccccc2)CC1 (racemic)
- Activity (Astrocyte [1]): 8.05 nmol
- Activity (Astrocyte [2]): 5.51 nmol
- Ki [3]: 1.8 nM
- Ki [4]: 20.8 nM
- Activity [5]: inactive

SMILES: CC(C)=CCN1CC[C@]2(C)c3cc(O)ccc3C[C@H]1[C@H]2C [(+)-PENTAZOCINE]
- Activity (Astrocyte [1]): 14.15 nmol
- Activity (Astrocyte [2]): 3.46 nmol
- Activity [5]: Active

SMILES: CC[C@H]1C[C@H]2C[C@H]3c4[nH]c5ccc(OC)cc5c4CCN(C2)[C@@H]13 [IBOGAINE]
- Activity (Astrocyte [1]): 7.95 nmol
- Activity (Astrocyte [2]): 5.82 nmol
- Activity [5]: inactive
